Consider six compounds from publication PMC11650976 (Dalton Transactions (Cambridge, England : 2003), 2024).

Series [1] deals with MDA-MB-231 (triple negative breast cancer cell). Briefly: In vitro cytotoxicity. Format: cell-based, human. Particulars: for IC50: read-out: IC50 MDA-MB-231, 72 h, MTT, mean ± S.D (n = 6). The essentials: (§1)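 Adherent cancer cells were exposed to test compound for 72 h. The series was a 3-fold dilution starting at 100 μM.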
Series [2] has as its system BT-333 (glioblastoma). Briefly: In vitro cytotoxicity. Type of series: cell-based, human. Particulars: read-out: IC50 BT-333; 72 h, MTT, mean ± S.D (n = 6). The essentials: as §1
Series [3] has as its system MRC5 (human lung fibroblast). Briefly: Cytotoxicity in normal cells MRC5. Format: cell-based. The settings on record: read-out: IC50 MRC5; mean ± S.D (n = 6).
The nature of series [4]: Solution stability in DMEM. Type of series: physicochemical. Particulars: 48 h, reading at λ = 260 nm.
Series [5] concerns MDA-MB-231 cancer cells. Briefly: Whole cellular uptake of Au. The settings on record: 10 μM for 18 h, GFAAS. Format: cell-based, human. The essentials:
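Adherent MDA-MB-231 cells were incubated with the test compound at 10 μM for 18 h. Whole-cell gold content was then measured by graphite furnace AAS. Data are mean ± s.e.m. (n = 3), compared by ordinary one-way ANOVA.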

Series [6] has as its system mitochondria of MDA-MB-231 cancer cells. Briefly: Mitochondria uptake of Au. Format: cell-based, human. The settings on record: 10 μM for 18 h, 20 million cells, GFAAS, n = 2. The essentials: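 MDA-MB-231 cells (20 million) were treated with test compound at 10 μM for 18 h. Standard fractionation then gave pure mitochondria, and gold content was measured by GFAAS. Data are mean ± s.e.m. (n = 2), compared by ordinary one-way ANOVA.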

Series [7] has as its system MDA-MB-231 cells. Briefly: Mitochondria membrane potential determination using TMRE dye. Format: cell-based, human. Particulars: for effect on mitochondria membrane potential (TMRE fluorescence): 5 and 10 μM for 2 hours.
The test system of series [8] is MDA-MB-231 cells. As to the kind of experiment: Intracellular ROS determination. Format: cell-based, human. Particulars: 10 μM, 90 minutes, DCF-DA, FACS. The essentials: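 MDA-MB-231 cells were exposed to the test compound at 5 and 10 μM. The text gives 90 min of exposure, and the figure legend gives 2 h. Cells were then stained with 2′,7′-dichlorodihydrofluorescein diacetate, and intracellular fluorescence was read by flow cytometry at 488 nm. Groups were compared by ordinary one-way ANOVA.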

On to `[Au+].[Cl-].c1ccc(P(c2ccccc2)c2ccccc2P(c2ccccc2)c2ccccc2)cc1.c1ccc(P(c2ccccc2)c2ccccc2P(c2ccccc2)c2ccccc2)cc1` [1-AuCl4, bis-[1,2-bis-(diphenylphosphino)benzene]gold(I)], for which the IC50 (in general, the point on the concentration scale where inhibition reaches its midpoint) came out at 1.78 ± 0.15 µM in series [1], 1.3 ± 0.04 µM in series [2] and 0.93 ± 0.02 µM in series [3].
Regarding `[Au+].[Cl-].c1ccc(P(c2ccccc2)c2ccccc2P(c2ccccc2)c2ccccc2)cc1.c1ccc(P(c2ccccc2)c2ccccc2P(c2ccccc2)c2ccccc2)cc1` [1-BF4, bis-[1,2-bis-(diphenylphosphino)benzene]gold(I)], the IC50 was determined as 0.82 ± 0.11 µM in series [1] and 0.66 ± 0.02 µM in series [2].
`[Au+].[Cl-].c1ccc(P(c2ccccc2)c2ccccc2P(c2ccccc2)c2ccccc2)cc1.c1ccc(P(c2ccccc2)c2ccccc2P(c2ccccc2)c2ccccc2)cc1` [1-Cl, bis-[1,2-bis-(diphenylphosphino)benzene]gold(I)]: the IC50 in series [1] was found to be 1.14 ± 0.12 µM; in series [2], 0.41 ± 0.2 µM; in series [3], 1.35 ± 0.04 µM. In addition, the “solution stability in DMEM” value in series [4] is listed as “stable in DMEM for 48 h without the formation of new adducts or reduction in peak intensity”. Further, in series [5], the “whole cell uptake (Au content)” value is “taken up more effectively compared to 1-AuCl4”. For the same compound, the “mitochondria uptake (Au)” value in series [6] amounted to 214.5 nmol/20 million cells. Moreover, the “effect on mitochondria membrane potential (TMRE fluorescence)” value in series [7] is “did not affect the mitochondria membrane potential significantly”.
Take `[Au+].[Cl-].c1ccc(P(c2ccccc2)c2ccccc2P(c2ccccc2)c2ccccc2)cc1.c1ccc(P(c2ccccc2)c2ccccc2P(c2ccccc2)c2ccccc2)cc1` [1-PF6, bis-[1,2-bis-(diphenylphosphino)benzene]gold(I)]: in series [1] (in both cancer cell lines tested (MDA-MB-231, BT-333)), the “fold more cytotoxic than Au(III) 3-PF6 counterpart (IC50)” value was 4–16 fold. Further, the figures for the IC50 in series [1], in series [2] and in series [3] were 0.3 ± 0.1 µM, 0.38 ± 0.02 µM and 1.91 ± 0.03 µM, respectively. The “whole cell uptake (Au content)” value in series [5] is listed as “taken up more effectively compared to 1-AuCl4”.
For “bis-[1,2-bis-(diphenylphosphino)benzene]gold(III) chloride [3-AuCl4]”, the IC50 was 1.52 ± 0.21 µM in series [1], 1.38 ± 0.23 µM in series [2] and 4.47 ± 0.05 µM in series [3]. The “solution stability in DMEM” value in series [4] is recorded as “showed solution stability for 48 h but significant reduction in peak intensity after 1 h of incubation”. Also, the “whole cell uptake (Au content)” value in series [5] is “significantly higher whole cell uptake compared to their Au(I) counterparts”. Moreover, the “mitochondria uptake (Au)” value in series [6] was found to be 375 nmol/20 million cells. Further, the “decrease in TMRE fluorescence intensity (mitochondria membrane potential)” value in series [7] (10 μM, 2 hours) is “about 53%”. The “effect on mitochondria membrane potential (TMRE fluorescence)” value in series [7] is reported as “concentration dependent decrease in fluorescence intensity”. Further, the “intracellular ROS produced” value in series [8] is “significant difference in the ROS produced by 3-AuCl4 compared to 1-Cl”.
Take “bis-[1,2-bis-(diphenylphosphino)benzene]gold(III) chloride [3-PF6]”: the IC50 in series [1] worked out at 4.92 ± 0.21 µM; in series [2] it was 1.76 ± 0.12 µM. Besides, in series [5], the “whole cell uptake (Au content)” value is “significantly higher whole cell uptake compared to their Au(I) counterparts”.
